The record followed here is ChEMBL document CHEMBL1138222, “9-Benzylidene-naphtho[2,3-b]thiophen-4-ones as novel antimicrotubule agents-synthesis, antiproliferative activity, and inhibition of tubulin polymerization” (J Med Chem, 2006).

The nature of assay [1]: Cell cycle arrest in KB/HeLa cells by accumulation at S phase at 31.6 nM. In kind it is functional, cell-based. As to conditions: Homo sapiens. In short, it runs like this:
(§1)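 Subconfluent KB/HeLa cells were treated with a concentration series for 24 h at 37 °C, then detached and fixed in 70% ethanol. DNA was stained with propidium iodide alongside RNase digestion and measured by flow cytometry. Phase fractions came from cell-cycle modelling software, and IC50 from nonlinear regression.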

The nature of assay [2]: Cell cycle arrest in KB/HeLa cells by accumulation at S phase at 100 nM. As to conditions: Homo sapiens. In kind it is functional, cell-based. A digest of the protocol:
as §1

The nature of assay [3]: Cell cycle arrest in KB/HeLa cells by accumulation at S phase at 316 nM. As to conditions: Homo sapiens. It is filed as functional, cell-based. In short, it runs like this: as §1
Assay [4] can be described thus: Cell cycle arrest in KB/HeLa cells by accumulation at G2/M phase at 0.3 nM. In kind it is functional, cell-based. As to conditions: Homo sapiens. A digest of the protocol: as §1
A short description of assay [5]: Cell cycle arrest in KB/HeLa cells by accumulation at G2/M phase at 1 nM. In kind it is functional, cell-based. As to conditions: Homo sapiens. In short, it runs like this:
as §1

A short description of assay [6]: Cell cycle arrest in KB/HeLa cells by accumulation at G2/M phase at 10 nM. It is filed as functional, cell-based. As to conditions: Homo sapiens. A digest of the protocol:
as §1

Assay [7] in a line: Cell cycle arrest in KB/HeLa cells by accumulation at G2/M phase at 31.6 nM. In kind it is functional, cell-based. As to conditions: Homo sapiens. A digest of the protocol:
as §1

Assay [8] can be described thus: Cell cycle arrest in KB/HeLa cells by accumulation at G2/M phase at 100 nM. It is filed as functional, cell-based. As to conditions: Homo sapiens. In short, it runs like this:
as §1

Assay [9] in a line: Cell cycle arrest in KB/HeLa cells by accumulation at G2/M phase at 316 nM. In kind it is functional, cell-based. As to conditions: Homo sapiens. A digest of the protocol:
as §1

Assay [10] can be described thus: Cell cycle arrest in KB/HeLa cells by accumulation at G1 phase at 0.3 nM. In kind it is functional, cell-based. As to conditions: Homo sapiens. A digest of the protocol: as §1
A short description of assay [11]: Cell cycle arrest in KB/HeLa cells by accumulation at G1 phase at 1 nM. It is filed as functional, cell-based. As to conditions: Homo sapiens. In short, it runs like this: as §1
Assay [12] is described as follows: Cell cycle arrest in KB/HeLa cells by accumulation at G1 phase at 3.16 nM. In kind it is functional, cell-based. As to conditions: Homo sapiens. In short, it runs like this:
as §1

A short description of assay [13]: Cell cycle arrest in KB/HeLa cells by accumulation at G1 phase at 10 nM. It is filed as functional, cell-based. As to conditions: Homo sapiens. In short, it runs like this: as §1
Assay [14] in a line: Cell cycle arrest in KB/HeLa cells by accumulation at G1 phase at 31.6 nM. It is filed as functional, cell-based. As to conditions: Homo sapiens. In short, it runs like this: as §1
The nature of assay [15]: Cell cycle arrest in KB/HeLa cells by accumulation at G1 phase at 100 nM. In kind it is functional, cell-based. As to conditions: Homo sapiens. A digest of the protocol:
as §1

A short description of assay [16]: Cell cycle arrest in KB/HeLa cells by accumulation at G1 phase at 316 nM. It is filed as functional, cell-based. As to conditions: Homo sapiens. A digest of the protocol:
as §1

Assay [17] can be described thus: Cell cycle arrest in KB/HeLa cells by accumulation at G2/M phase. In kind it is functional, cell-based. As to conditions: Homo sapiens. A digest of the protocol:
as §1

A short description of assay [18]: Antiproliferative activity against KB/HeLa cells by XTT assay after 48 hrs. As to conditions: Homo sapiens. In kind it is functional, cell-based. A digest of the protocol:
(§2)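 Tumour cell lines were seeded at 1 × 10^3 to 8 × 10^4 cells/well for logarithmic growth and exposed to a concentration series for 48 h. Proliferation was read as cellular metabolic activity by XTT. IC50 came from dose-response curves by nonlinear regression, with at least two replicates.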

Assay [19] relates to RKO. The assay is described as follows: Antiproliferative activity against RKO cells with ectopic-induced p27kip1-expression by XTT assay after 48 hrs. In kind it is functional, cell-based. As to conditions: Homo sapiens. In short, it runs like this:
(§3)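 RKO colon adenocarcinoma cells carry an ecdysone-inducible p27kip1 vector. On day 1 they were plated with 3 µM ponasterone A (induced, 2 × 10^4 cells/well) or without it (not induced, 6 × 10^3 cells/well) and held 24 h at 37 °C. Compound or DMSO control was then added for 48 h at 37 °C, followed by a standard XTT read-out.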

Assay [20] is described as follows: Cell cycle arrest in KB/HeLa cells by accumulation at S phase at 0.3 nM. In kind it is functional, cell-based. As to conditions: Homo sapiens. A digest of the protocol: as §1
Assay [21] is described as follows: Cell cycle arrest in KB/HeLa cells by accumulation at S phase at 1 nM. It is filed as functional, cell-based. As to conditions: Homo sapiens. In short, it runs like this:
as §1

The nature of assay [22]: Cell cycle arrest in KB/HeLa cells by accumulation at S phase at 3.16 nM. In kind it is functional, cell-based. As to conditions: Homo sapiens. In short, it runs like this:
as §1

Assay [23] can be described thus: Cell cycle arrest in KB/HeLa cells by accumulation at S phase at 10 nM. In kind it is functional, cell-based. As to conditions: Homo sapiens. In short, it runs like this:
as §1

In assay [24] the test system is K562. The assay is described as follows: Antiproliferative activity against human K562 cell line. In kind it is functional, cell-based.
Assay [25] has as its target Tubulin (Sus scrofa, UniProt P02554+P02550). The assay is described as follows: Inhibition of tubulin polymerization in porcine brain.
The subject of assay [26] is SK-OV-3. The assay is described as follows: Antiproliferative activity against SKOV3 cells by XTT assay after 48 hrs. In kind it is functional, cell-based. As to conditions: Homo sapiens, SK-OV-3, 48 h. A digest of the protocol:
as §2

Assay [27] concerns SF-268. Put plainly: Antiproliferative activity against SF268 cells by XTT assay after 48 hrs. As to conditions: Homo sapiens, SF-268, 48 h. In kind it is functional, cell-based. In short, it runs like this:
as §2

Assay [28] concerns NCI-H460. The assay is described as follows: Antiproliferative activity against NCI-H460 cells by XTT assay after 48 hrs. In kind it is functional, cell-based. As to conditions: Homo sapiens, NCI-H460, 48 h. A digest of the protocol:
as §2

For assay [29], the system named is RKO. Put plainly: Antiproliferative activity against RKO cells by XTT assay after 48 hrs. In kind it is functional, cell-based. As to conditions: Homo sapiens. A digest of the protocol: as §3
The test system of assay [30] is MDR. Put plainly: Antiproliferative activity against LT12 MDR cells by XTT assay after 48 hrs. In kind it is functional, cell-based. As to conditions: Rattus norvegicus. A digest of the protocol:
as §2

The test system of assay [31] is L1210. Put plainly: Antiproliferative activity against L1210 VCR cells by XTT assay after 48 hrs. It is filed as functional, cell-based. As to conditions: Mus musculus, L1210, 48 h. A digest of the protocol:
as §2

For assay [32], the system named is P388. Put plainly: Antiproliferative activity against P388 cells by XTT assay after 48 hrs. In kind it is functional, cell-based. As to conditions: Mus musculus, P388, 48 h. A digest of the protocol: as §2
The subject of assay [33] is P388. The assay is described as follows: Antiproliferative activity against P388 ADR cells by XTT assay after 48 hrs. As to conditions: Mus musculus, P388, 48 h. It is filed as functional, cell-based. A digest of the protocol: as §2
The nature of assay [34]: cells. As to conditions: Rattus norvegicus, LT12, 48 h.

Turning to `COc1cc2c(c(OC)c1OC)-c1ccc(OC)c(=O)cc1[C@@H](NC(C)=O)CC2` [COLCHICINE], the Activity stood at 11.9% in assay [1]; 5.1% in assay [2]; 5.2% in assay [3]; 10.1% in assay [4]; 10% in assay [5]; 32.1% in [6]. The Activity in assay [7] was determined as 87.6%; in assay [8] it was 94.7%; in [9], 94.5%; in assay [10] it was 63.3%; in [11], 64.7%; in [12], 64.3%. In addition, the Activity in assay [13] came to 32.2%; in assay [14] it was 0.5%; in assay [15], 0.3%; in [16], 0.3%; in [20], 26.6%; in assay [21], 25.4%. The Activity was found to be 25.1% in [22] and 35.7% in assay [23]. In assay [17], this compound registered an EC50 of 14 nM. For the same compound, the IC50 was 30 nM in assay [18] and greater than 10000 nM in assay [19].

As to `COc1ccc(COc2c3ccccc3cc3sccc23)cc1`, the IC50 in assay [24] is 250 nM; in assay [25], 1520 nM; in assay [18], 470 nM; in assay [26], 270 nM; in [27] it was 430 nM; in [28], 980 nM. Moreover, the IC50 in assay [19] is greater than 9000 nM; in [29], 280 nM.

For the compound `CC[C@]1(O)C[C@@H]2CN(CCc3c([nH]c4ccccc34)[C@@](C(=O)OC)(c3cc4c(cc3OC)N(C)[C@H]3[C@@](O)(C(N)=O)[C@H](O)[C@]5(CC)C=CCN6CC[C@]43[C@@H]65)C2)C1` [VINDESINE], the IC50 in assay [30] is 260 nM; in assay [31], greater than 5000 nM; in assay [32] it was 10 nM; in assay [33], 1100 nM; in [34], 1 nM.

Regarding `COc1ccc(CCC(=O)Oc2c3ccccc3cc3sccc23)cc1`, in [24], the half-inhibitory concentration (IC50) is greater than 90000 nM.

`Cn1cc(/C=C2/c3ccccc3C(=O)c3ccsc32)c2ccccc21` came in with an IC50 in [24] of 250 nM.

For `COc1ccc(/C=C2/c3ccccc3C(=O)c3ccsc32)c(O)c1`, the IC50 in assay [24] came out at 230 nM; in [25] it was 770 nM.

Consider `COc1cc(/C=C2/c3ccccc3C(=O)c3ccsc32)ccc1O`, for which the half-maximal inhibitory concentration (IC50) in assay [24] stood at 100 nM; in [25], 880 nM.

Regarding `COc1ccc(/C=C2/c3ccccc3C(=O)c3ccsc32)cc1`, the half-maximal inhibitory concentration (IC50) in [24] stood at 440 nM; in assay [25] it was 3300 nM.

Turning to `COc1ccc(CC(=O)Oc2c3ccccc3cc3sccc23)cc1`, the results for the IC50 in assay [24] and in [25] were 15000 nM and greater than 10000 nM, respectively.

As to `O=C1c2ccccc2/C(=C/c2ccc(O)c(O)c2)c2sccc21`, half-maximal inhibition in assay [24] (IC50) required 270 nM.

With `COc1ccc(CCOc2c3ccccc3cc3sccc23)cc1`, the IC50 in assay [24] was 5300 nM; in assay [25] it was greater than 10000 nM.

As for `O=C1c2ccccc2/C(=C/c2ccc(O)cc2)c2sccc21`, the IC50 in assay [24] was determined as 810 nM.

Regarding `COc1cc(/C=C2/c3ccccc3C(=O)c3ccsc32)cc(OC)c1OC`, the IC50 was 600 nM in assay [24] and 7400 nM in assay [25].

Consider `O=C1c2ccccc2/C(=C/c2c[nH]c3ccccc23)c2sccc21`, for which the values for the concentration for half-maximal inhibition (IC50) in assay [24] and in assay [25] were 720 nM and 2800 nM, respectively.

In turn, `O=C1c2ccccc2/C(=C/c2cc(Cl)cc(Cl)c2)c2sccc21` displayed a 50% inhibitory concentration (IC50) in assay [24] of 420 nM.
